≈ marks a conversion by molar mass, not a printed value. Calls of active or inactive are those of the source. The rule behind the calls is not given here.
How the values were obtained:
[1] = target: T1, Pteridine reductase 1 (Leishmania major) (UniProt Q01782); assay: Inhibition of Leishmania major PTR1 at 5 uM
T1 sequence (whole entry): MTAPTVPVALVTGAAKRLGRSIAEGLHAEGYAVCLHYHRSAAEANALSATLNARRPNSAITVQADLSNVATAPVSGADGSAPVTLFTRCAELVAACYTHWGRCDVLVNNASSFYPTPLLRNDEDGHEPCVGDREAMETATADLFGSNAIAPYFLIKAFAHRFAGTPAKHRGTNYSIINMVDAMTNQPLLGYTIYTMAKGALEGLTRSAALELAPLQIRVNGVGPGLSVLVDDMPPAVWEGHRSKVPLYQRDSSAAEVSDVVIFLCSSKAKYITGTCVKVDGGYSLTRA
How it was run: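 Compounds dissolved in DMSO and screened at a single 5 μM concentration; DMSO kept below 1%. Measurements run in triplicate.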

[2] = Lipophilicity, log D of the compound in octanol buffer at pH 7.4; type: physicochemical
[3] = Solubility of the compound at pH 7.4; type: physicochemical; conditions: buffer
[4] = target: T1, Pteridine reductase 1 (Leishmania major); conditions: at 500 µM
[5] = target: T2, Dihydrofolate reductase (Homo sapiens) (UniProt P00374); assay: Inhibition of human DHFR at 100 uM
T2 sequence (whole entry): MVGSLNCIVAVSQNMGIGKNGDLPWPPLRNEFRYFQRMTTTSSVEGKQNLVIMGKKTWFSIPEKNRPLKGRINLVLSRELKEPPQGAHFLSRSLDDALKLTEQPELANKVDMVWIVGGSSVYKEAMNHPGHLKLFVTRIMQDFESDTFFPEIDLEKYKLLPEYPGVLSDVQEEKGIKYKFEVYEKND
How it was run: (§1)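 NADPH oxidation followed at 340 nm. Compounds in DMSO, screened at a single concentration between 25 μM and 1 mM. Measurements run in triplicate.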

[6] = target: Bifunctional dihydrofolate reductase-thymidylate synthase (Leishmania major) (UniProt P07382); assay: Inhibition of Leishmania major DHFR at 50 uM; how it was run: as §1
[7] = target: T2, Dihydrofolate reductase (Homo sapiens); assay: Inhibition of human DHFR at 50 uM; how it was run: as §1
[8] = Cytotoxicity against human MRC5 cells after 72 hrs by Alamar blue assay; type: cell-based; conditions: read-out: ED50
Leishmania mexicana [9] = assay: Antileishmanial activity against Leishmania mexicana MHOM/BZ/84/BEL46 assessed as growth at 50 ug/ml by Alamar blue assay; type: functional
How it was run: (§2)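 Promastigotes grown in SDM-79, pH 7.3, with 15% heat-inactivated FCS at 28 C in 5% CO2, then seeded at 1 × 10^6 parasites/mL. Each compound tested alone at 50 μg/mL in duplicate as a control for the combination experiments; DMSO below 1% final. After 72 h at 28 C, Alamar Blue added for 4 h; fluorescence read at ex 530 / em 590 nm. Growth expressed as percentage of untreated cultures.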

Leishmania major [10] = assay: Antileishmanial activity against Leishmania major MHOM/SU/73/5-ASKH assessed as growth at 50 ug/ml by Alamar blue assay; type: functional; how it was run: as §2
Leishmania major [11] = assay: Antileishmanial activity against Leishmania major MHOM/SU/73/5-ASKH assessed as growth at 50 ug/ml by Alamar blue assay in presence of pyrimethamine; 5-(4-chlorophenyl)-6-ethylpyrimidine-2,4-diamine DHFR inhibitor; values are per cent of control
Leishmania mexicana [12] = assay: Antileishmanial activity against Leishmania mexicana MHOM/BZ/84/BEL46 assessed as growth at 50 ug/ml by Alamar blue assay in presence of pyrimethamine; 5-(4-chlorophenyl)-6-ethylpyrimidine-2,4-diamine DHFR inhibitor; values are per cent of control
[13] = target: T2, Dihydrofolate reductase (Homo sapiens); assay: Inhibition of human DHFR at 1 mM; how it was run: as §1

Bifunctional dihydrofolate reductase-thymidylate synthase (Leishmania major), sequence (P07382 whole entry, looked up): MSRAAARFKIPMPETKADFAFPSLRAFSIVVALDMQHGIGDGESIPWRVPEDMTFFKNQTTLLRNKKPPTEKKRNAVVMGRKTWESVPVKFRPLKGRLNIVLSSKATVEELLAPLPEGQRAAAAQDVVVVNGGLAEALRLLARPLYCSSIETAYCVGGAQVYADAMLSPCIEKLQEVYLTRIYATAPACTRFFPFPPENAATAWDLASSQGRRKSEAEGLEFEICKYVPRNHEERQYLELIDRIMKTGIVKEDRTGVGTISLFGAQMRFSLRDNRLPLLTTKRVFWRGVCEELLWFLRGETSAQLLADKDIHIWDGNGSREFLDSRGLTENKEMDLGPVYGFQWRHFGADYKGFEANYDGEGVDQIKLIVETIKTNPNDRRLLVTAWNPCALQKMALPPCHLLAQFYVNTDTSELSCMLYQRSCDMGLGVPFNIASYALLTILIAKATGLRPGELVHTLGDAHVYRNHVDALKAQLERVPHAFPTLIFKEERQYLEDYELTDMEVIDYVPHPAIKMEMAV

Row | Structure (SMILES) | inhibition [1] | logD [2] | solubility [3] [µM] | inhibition [4] | also measured
1 | Nc1nnc(CC2NC(=O)NC2=O)s1 (stereo not given) | inactive | -1.74 | 87000 (≈ 18600 µg/mL) | – | –
2 | Cc1cc(=O)n(C)c2ccccc12 | – | – | – | inactive | –
3 | CC(=O)c1cccc(O)c1 | – | – | – | inactive | –
4 | N#Cc1ccc(-c2nnc(N)s2)cc1 | inactive | 1.68 | 390 (≈ 78.9 µg/mL) | – | –
5 | Nc1nnc(CCCl)s1 | – | 0.44 | 42000 (≈ 6870 µg/mL) | – | –
6 | Cc1nnc(N)s1 | inactive | -0.16 | 210000 (≈ 24200 µg/mL) | – | –
7 | CC(=O)n1cc(C=O)c2ccccc21 | – | – | – | inactive | –
8 | Cn1ncc2cc(N)ccc21 | – | – | – | – | inhibition [5]: inactive; inhibition [6]: inactive
9 | Nc1ccc(F)c(F)c1N | – | – | – | inactive | –
10 | Nc1nnc(CCC(=O)c2ccc(Cl)cc2)s1 | inactive | 2.2 | 210 (≈ 56.2 µg/mL) | – | inhibition [6]: inactive; inhibition [7]: inactive
11 | Nc1ccc(F)c(N)c1 | – | – | – | inactive | –
12 | CCc1nc(N)nc(N)c1-c1ccc(Cl)cc1 [PYRIMETHAMINE] | – | – | – | – | CC50 at 72 h [8]: 16.2 µg/mL (≈ 65.3 µM); growth, % of control at 50 µg/mL (Leishmania mexicana [9]): 102%; growth, % of control at 50 µg/mL (Leishmania major [10]): 68%
13 | CN(C)c1ccc(C=O)cc1C#N | – | – | – | inactive | –
14 | Nc1cc(-c2ccccc2)n[nH]1 | – | – | – | inactive | –
15 | CN1CCOc2cc(C=O)ccc21 | – | – | – | inactive | –
16 | COc1ccc2c(c1)c(C=O)cn2C | – | – | – | inactive | –
17 | Nc1nnc(CN2C(=O)c3ccccc3C2=O)s1 | inactive | 0.22 | 1300 (≈ 338 µg/mL) | – | –
18 | Nc1cc(O)c2ccccc2n1 | – | – | – | inactive | –
19 | COc1ccc(C(C)=O)cc1CCl | – | – | – | inactive | –
20 | Nc1nnc([C@@H](O)c2ccccc2)s1 | inactive | 1 | 3700 (≈ 767 µg/mL) | – | –
21 | O=C(CO)c1ccc(Cl)cc1 | – | – | – | inactive | –
22 | NNc1cccc(F)n1 | – | – | – | inactive | –
23 | O=C(O)CCNC(=O)c1ccc([N+](=O)[O-])cc1 | – | – | – | inactive | –
24 | Clc1cccc(-n2ccnc2)c1 | – | – | – | inactive | –
25 | Nc1cccc2c1C(=O)c1ccccc1-2 | – | – | – | inactive | –
26 | Nc1ccc(Cl)cc1C=O | – | – | – | inactive | –

Row | Structure (SMILES) | inhibition [1] | logD [2] | solubility [3] [µM] | inhibition [4] | also measured
27 | Nc1ccnc2ccccc12 | – | – | – | inactive | –
28 | NCCc1ccc(-c2nnc(N)s2)cc1 | inactive | -0.69 | 210000 (≈ 46300 µg/mL) | – | –
29 | Cc1cc(C)cc(-c2nnc(N)s2)c1 | inactive | 2.95 | 400 (≈ 82.1 µg/mL) | – | –
30 | C#CCn1cc(C(=O)O)c(=O)c2cc(F)c(Cl)cc21 | – | – | – | inactive | –
31 | Cc1cccc2cc[nH]c12 | – | – | – | inactive | –
32 | O=C1CCCN1c1ccccc1 | – | – | – | inactive | –
33 | C=CCc1cc(OC)c(O)cc1C=O | – | – | – | inactive | –
34 | Nc1nnc(CCc2ccccc2)s1 | inactive | 2.03 | 1300 (≈ 267 µg/mL) | – | –
35 | NC(=O)C1=C2CCCc3cccc(c32)C1=O | – | – | – | inactive | –
36 | Fc1cccc(-n2ccnc2)c1 | – | – | – | inactive | –
37 | Cc1ccc(C(=N)N)cc1 | – | – | – | inactive | –
38 | Nc1nnc(-c2cccc([N+](=O)[O-])c2)s1 | inactive | 1.94 | 530 (≈ 118 µg/mL) | – | –
39 | Nc1cc(F)ccc1O | – | – | – | inactive | –
40 | O=Cc1ccc(O)cc1F | – | – | – | inactive | –
41 | Nc1nnc(-c2cc(=O)c3ccccc3o2)s1 | inactive | 1.4 | 730 (≈ 179 µg/mL) | – | growth, % of control at 50 µg/mL (Leishmania major [11]): 14.6%; CC50 at 72 h [8]: 43 µg/mL (≈ 175 µM); inhibition [7]: inactive; growth, % of control at 50 µg/mL (Leishmania mexicana [9]): 132%; growth, % of control at 50 µg/mL (Leishmania mexicana [12]): 35.1%; growth, % of control at 50 µg/mL (Leishmania major [10]): 76%
42 | CCC(C)c1nnc(N)s1 (stereo not given) | inactive | 1.25 | 22000 (≈ 3460 µg/mL) | – | –
43 | Nc1nnc(CCC(=O)c2cccs2)s1 | inactive | 1.11 | 1200 (≈ 287 µg/mL) | – | growth, % of control at 50 µg/mL (Leishmania major [11]): 17.5%; CC50 at 72 h [8]: 34.4 µg/mL (≈ 144 µM); growth, % of control at 50 µg/mL (Leishmania mexicana [9]): 96.9%; growth, % of control at 50 µg/mL (Leishmania mexicana [12]): 27.3%; growth, % of control at 50 µg/mL (Leishmania major [10]): 85.1%
44 | O=C(CN1C(=O)c2ccccc2C1=O)Nc1nnc(CN2C(=O)c3ccccc3C2=O)s1 | inactive | – | – | – | inhibition [6]: inactive; inhibition [7]: inactive
45 | Nc1nc(-c2ccc(Cl)cc2)cs1 | – | – | – | inactive | –
46 | Cc1nnsc1SC(C)C | – | – | – | inactive | –
47 | O=Cc1ccc2c(c1)CCO2 | – | – | – | inactive | –
48 | Cc1ccc(-c2nnc(N)s2)cc1C | inactive | 2.95 | 420 (≈ 86.2 µg/mL) | – | –
49 | Cc1cccc(-c2nnn[nH]2)c1 | – | – | – | inactive | –
50 | O=C1Cc2ccc(F)cc2N1 | – | – | – | inactive | –
51 | Nc1nnc(-c2ccc3nn[nH]c3c2)s1 | – | 0.38 | 2500 (≈ 546 µg/mL) | – | CC50 at 72 h [8]: 51.5 µg/mL (≈ 236 µM)
52 | CCOc1ccc(CO)cc1 | – | – | – | inactive | –

Row | Structure (SMILES) | inhibition [1] | logD [2] | solubility [3] [µM] | inhibition [4] | also measured
53 | CC(=O)c1ccc(C#N)s1 | – | – | – | inactive | –
54 | CCn1nc(C)cc1N | – | – | – | inactive | –
55 | N#C/C=C(/N)N1CCCC1 | – | – | – | inactive | –
56 | Nc1nnc(CCOc2ccc(Cl)cc2)s1 | inactive | 2.44 | 240 (≈ 61.4 µg/mL) | – | –
57 | Cn1cc(C(=O)O)c2ccccc21 | – | – | – | inactive | –
58 | Nc1nnc(-c2ccncc2)s1 | inactive | 0.77 | 13000 (≈ 2320 µg/mL) | – | –
59 | Nc1nnc(-c2ccc3[nH]nnc3c2)s1 | inactive | – | – | – | growth, % of control at 50 µg/mL (Leishmania major [11]): 40.9%; inhibition [6]: inactive; inhibition [7]: inactive; growth, % of control at 50 µg/mL (Leishmania mexicana [9]): 112%; growth, % of control at 50 µg/mL (Leishmania mexicana [12]): 18.2%; growth, % of control at 50 µg/mL (Leishmania major [10]): 83.5%
60 | C/C(=N\N)c1ccc(C)cc1 | – | – | – | inactive | –
61 | Nc1nncs1 | – | – | – | – | inhibition [13]: inactive
62 | CCOc1ccc(-c2nnc(N)s2)cc1 | inactive | 2.73 | 440 (≈ 97.4 µg/mL) | – | –
63 | Nc1nnc(CCCC(=O)c2ccccc2)s1 | inactive | 1.76 | 780 (≈ 193 µg/mL) | – | –
64 | Cc1ccc(C=O)cc1F | – | – | – | inactive | –
65 | Nc1nnc(-c2cccc(NS(=O)(=O)c3ccc([N+](=O)[O-])cc3)c2)s1 | inactive | 2.43 | 19 (≈ 7.17 µg/mL) | – | –
66 | O=C(O)c1ccc2cc[nH]c2c1 | – | – | – | inactive | –
67 | Nc1nnc(-c2ccco2)s1 | inactive | 0.82 | 13000 (≈ 2170 µg/mL) | – | –
68 | NCCc1ccc(N)cc1 | – | – | – | inactive | –
69 | CN(C)C1=C2C=CC=C2C(=O)C1 | – | – | – | inactive | –
70 | Cc1ccc(C(=O)Nc2nnc(-c3ccc(C)c(C)c3)s2)cc1C | inactive | – | – | – | –
71 | O=C(c1ccc(O)cc1)c1ccc(F)cc1 | – | – | – | – | inhibition [6]: inactive; inhibition [7]: inactive
72 | OCc1ccc2[nH]ccc2c1 | – | – | – | inactive | –
73 | c1ccc2cnncc2c1 | – | – | – | inactive | –
74 | COc1ccc(N2CCCC2=O)cc1 | – | – | – | inactive | –
75 | Nc1nnc(-c2cccc(NS(=O)(=O)c3cccc([N+](=O)[O-])c3)c2)s1 | inactive | 2.36 | 24 (≈ 9.06 µg/mL) | – | –
76 | O=c1[nH]c2c(Cl)cccc2s1 | – | – | – | inactive | –
77 | O=C(Nc1nnc(-c2ccncc2)s1)c1ccncc1 | inactive | – | – | – | –
78 | Nc1nnc(-c2ccccc2)s1 | inactive | 2.03 | 2000 (≈ 354 µg/mL) | – | –
